Laboratory results as given in ChEMBL document CHEMBL1133088 (J Med Chem, 2000).

Assays:
[1] = % lactone at different intervals of time in PBS with HSA suspension; format: ADME; conditions: human, buffer
Outline: (§1)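 Lactone-ring hydrolysis of 1 uM drug at 37 °C and pH 7.4, incubated in PBS, in PBS containing physiologically relevant HSA or albumin-free red blood cells, or in whole human blood. Isocratic acetonitrile/2% triethylamine acetate (pH 5.5) at 1 mL/min; lactone eluted near 7.0 min, carboxylate near 2.0 min.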

[2] = % lactone at different intervals of time in PBS with RBC suspension; format: ADME; conditions: erythrocytes; outline: as §1
[3] = Half life of compound in PBS with HSA suspension; format: ADME; conditions: human, HSA (human serum albumin) in PBS; outline: as §1
[4] = species: Homo sapiens; assay: % lactone at different intervals of time in human blood.; format: ADME, organism-based; outline: as §1
[5] = Equilibrium association constant interacting with unilamellar vesicles of electroneutral in PBS buffer at pH 7.4; format: ADME
Outline: (§2)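 Fluorescence anisotropy titration of 1 uM total drug with small unilamellar vesicles (DMPC or DMPG) in PBS, pH 7.4, 37 °C. SUVs were sonicated from 10 mg/mL lipid stocks and annealed 30 min at 37 °C; DMPG pH was readjusted to 7.4. Readings were taken about 0.5–1 min after mixing. K came from least-squares slopes of double-reciprocal plots (1/bound fraction vs 1/[lipid]).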

[6] = Half life for of compound in PBS with RBC suspension; format: ADME; conditions: RBC (red blood cell) suspension in PBS; outline: as §1
[7] = Equilibrium association constant interacting with unilamellar vesicles of negatively charged DMPG in PBS buffer at pH of 7.4 and 37 degrees celsius.; format: ADME; conditions: pH 7.4; outline: as §2
[8] = % lactone at different intervals of time in PBS suspension; format: ADME; conditions: buffer; outline: as §1
[9] = Half life of compound in PBS suspension; format: ADME; outline: as §1
[10] = Half life in human blood.; format: ADME, organism-based; conditions: whole blood; outline: as §1
[11] = Inhibition against MDA-MB-435 S human breast cancer cells in the absence of albumin; format: functional, cell-based
Outline: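 Read-out was sulforhodamine B, which stains protein in cells and cell fragments still attached to the dish bottom, including dying or dead attached cells. IC50 was derived from the cell survival profiles.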

[12] = tested on: U-87 MG; assay: Inhibition of tumor growth at day 28 postimplantation after administration of 3 mg/kg/day in nude mouse U87 glioma subcutaneous model system; format: functional, U-87MG ATCC; conditions: sc, 672 h
[13] = tested on: U-87 MG; assay: Inhibition of tumor growth at day 28 postimplantation after administration of 10 mg/kg/day in nude mouse U87 glioma subcutaneous model system; format: functional, U-87MG ATCC; conditions: sc, 672 h
[14] = tested on: Tumor Cell line; assay: Mean GI50 against variety of human tumor cell lines; format: functional
Outline: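 NCI tumour cell panel: 5000–40 000 cells/well preincubated 24 h at 37 °C, then exposed 48 h (5% CO2) to five 10-fold dilutions from DMSO stocks. Highest well concentration in routine testing was 10^-4 M. Growth was read by sulforhodamine B protein staining.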

[15] = tested on: MDA-MB-435; assay: Inhibition against MDA-MB-435 human breast cancer cells in the presence of 1 mg/mL HSA
[16] = tested on: MDA-MB-435; assay: Inhibition against MDA-MB-435 human breast cancer cells in the absence of HSA; format: functional, cell-based
Outline: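 MDA-MB-435 S human breast cancer cells exposed to drug with or without added HSA. Viability was read after a 3-day growth assay by sulforhodamine B staining of protein remaining attached to the dish.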

IC50 [11] [nM]	half-life ([6]; human) [min]	SMILES	Lactone [1] [%]	Lactone [2] [%]	half-life [3] [min]	Lactone [4] [%]	KDMPC [5] [M⁻¹]	half-life [6] [min]	KDMPG [7] [M⁻¹]	Lactone [8] [%]	half-life [9] [min]	half-life [10] [min]	inhibition in vivo at 3 mg/kg/day [12] [%]	inhibition in vivo at 10 mg/kg/day [13] [%]	GI50 [14] [nM]	IC50 [15] [nM]	IC50 [16] [nM]
–	–	CC[C@@]1(O)C(=O)OCc2c1cc1n(c2=O)Cc2c-1nc1ccccc1c2[Si](C)(C)C(C)(C)C	0.1	59.4	46.3	1	15500	79.4	16000	12.2	27.9	71	–	–	–	–	–
14	51.4	CC[C@@]1(O)C(=O)OCc2c1cc1n(c2=O)Cc2c-1nc1ccc(O)cc1c2[Si](C)(C)C(C)(C)C [AR-67]	10.5	41.4	119	30.5	2500	–	2800	10.2	31.8	–	61	73	21	–	–
–	–	CCc1c2c(nc3ccc(O)cc13)-c1cc3c(c(=O)n1C2)COC(=O)[C@]3(O)CC [7-ETHYL-10-HYDROXYCAMPTOTHECIN]	–	37.5	36.1	19.5	260	24.4	160	15.3	20.9	32	–	–	–	–	–
–	–	CC[C@@]1(O)C(=O)OCc2c1cc1n(c2=O)Cc2cc3cc(O)ccc3nc2-1 [HYDROXYCAMPTOTHECIN]	–	–	–	–	–	–	–	–	–	–	–	–	36	–	–
–	–	CC[C@@]1(O)C(=O)OCc2c1cc1n(c2=O)Cc2cc3c(CN(C)C)c(O)ccc3nc2-1 [TOPOTECAN]	–	–	–	–	10	–	50	–	–	–	–	–	–	–	–
–	–	CC[C@@]1(O)C(=O)OCc2c1cc1n(c2=O)Cc2cc3ccccc3nc2-1 [CAMPTOTHECIN]	< 0.5	34.6	11.9	5.3	100	30.8	100	17	–	–	–	–	44	375	15
–	–	CC[C@@]1(O)C(=O)OCc2c1cc1n(c2=O)Cc2c-1nc1ccccc1c2[Si](C)(C)CCCCl	2.7	43.4	16	2.2	2800	59.7	2500	12	23.3	85.6	–	–	–	–	–
–	–	CC[C@@]1(O)C(=O)OCc2c1cc1n(c2=O)Cc2c-1nc1ccc(O)cc1c2[Si](C)(C)CCCCl	17.2	50.2	48	17.8	2200	67.7	1200	11.3	29.5	65.3	–	–	–	–	–
